In PubChem BioAssay one finds outcome and activation data, which are given here for 17 molecules.

The source made the active and inactive calls.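 The calls were made as follows: active = duplicate-averaged activation above buffer control mean plus 5 SD of those controls; inactive = the rest.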

The assay can be described thus: nonspecific flux increase, KCNQ1-free cells – parental CHO cells, counter-screen for KCNQ1 potentiator project (AID 493006).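 As to activation: fluorescence ratio of max minus min over baseline after K+ and Tl+ depolarization.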 Particulars: parental CHO-K1 cells, FluxOR thallium flux, at 10 µM; stronger effect = higher value. In a few lines:
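Material: untransfected host CHO-K1 cells with FluxOR thallium dye. Timing: overnight 37 °C plating, 90 min RT dye, 20 min compound. Detection: kinetic FluxOR fluorescence, 10 s baseline, 110 s after stimulus. Read-out basis: max-minus-min fluorescence over baseline, percent of buffer-to-R-L3 span. Replicates: duplicate wells per compound, percent values averaged.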
Background: The purpose of a counterscreen is to sort out artefacts and off-target activity.
Take `O=C(c1ccco1)N1CCN(S(=O)(=O)c2ccc(F)cc2)CC1`: the result was inactive.

In the case of `O=C(O)c1c2c(nc3ccccc13)/C(=C/c1cccc([N+](=O)[O-])c1)CCC2`, the activation is 172% (active).

Turning to `CC(C)(C)C1CCc2c(sc(NC(=O)C3CC=CCC3C(=O)O)c2C#N)C1` (configuration not stated), the activation is 178% (active).

As for `CC/C(=N\NC(=S)Nc1cccc(C)c1)c1ccccc1`, the result was inactive.

`O=C(NC(=S)Nc1ccccc1N1CCOCC1)c1ccc(-c2ccccc2F)o1`: the activation is 147% (active).

Consider `CCCCN(CCCC)c1ccc(C(=O)c2ccccc2C(=O)O)c(O)c1`, for which the activation is 212% (active).

As for `CC(/C=N/NC(=O)c1cc(-c2cccs2)[nH]n1)=C\c1ccccc1`, the activation is 184% (active).

As for `CCOC(=O)c1sc(NC(=S)NC(=O)c2ccco2)nc1C`, the activation is 142% (active).

For the molecule `COc1cccc(OCC(=O)NNC(=O)C(=O)Nc2cccc(C)c2)c1`, the activation is 188% (active).

For `CCCCOC(=O)c1cc(C)nc2ccc(Br)cc12`, the activation is 306% (active).

`Cc1ccc(-c2nc3ccccc3c(=O)n2O)cc1`: the activation was 169% (active).

As for `Cn1cc(-c2nnnn2-c2ccccc2)c(=O)c2ccccc21`, the result was inactive.

With `Cc1sc2nc(C(C)C)nc(SCC(=O)NCc3ccco3)c2c1C`, the activation was 276% (active).

In the case of `C=CCn1c(SCC(N)=O)nc2scc(-c3ccc(C)o3)c2c1=O`, the activation is 223% (active).

Regarding `COc1cccc(NC(=O)NCC2CCN(Cc3ccc(F)cc3)CC2)c1`, the outcome was inactive.

For the molecule `CCOC(=O)c1cnc(SCC(=O)Nc2nc(C)c(C)s2)nc1N`, the outcome was inactive.

For the molecule `OCCN1CCN(c2ncnc3c2sc2nc(N4CCOCC4)c4c(c23)CCC4)CC1`, the result was inactive.
